Compound activity: PubChem BioAssay, Johns Hopkins Ion Channel Center
hERG protect: compounds protecting human hERG from proarrhythmic drug block | Q12809 | 310,000 tested, 0.51% active | CHO-hERG, FluxOR thallium flux, dofetilide IC70 present | activation (rescue from dofetilide block), less the hit threshold, % at 10 µM;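 active = activation above the mean of controls blocked by dofetilide plus 5 SD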;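 also: thallium influx through hERG after potassium depolarization seen as dye fluorescence rise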
KCNK3 block: human KCNK3 channel inhibition, primary screen | 340,000 tested, 0.84% active | B-score at 10 µM | O14649 | CHO-KCNK3 thallium flux, FluxOR fluorescence; stronger effect = lower value;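 active = B-score under library mean minus 4 SD, starting fluorescence ratio at most library mean plus 5 SD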;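 also: more negative B-score means stronger inhibition of thallium flux through KCNK3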
KCNQ1 inh: human KCNQ1 channel inhibition; B-score at 10 µM; 310,000 tested, 1.3% active; CHO-K1 KCNQ1, FluxOR thallium flux fluorescence; stronger effect = higher value; P51787; AID 2642;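 active = compounds whose thallium flux B-score, printed positive for inhibition, exceeds three library SD while starting fluorescence stays within three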;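 also: channel opened by potassium depolarization with thallium stimulus after 20 min compound exposure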
Target sequence (P51787 whole entry, looked up): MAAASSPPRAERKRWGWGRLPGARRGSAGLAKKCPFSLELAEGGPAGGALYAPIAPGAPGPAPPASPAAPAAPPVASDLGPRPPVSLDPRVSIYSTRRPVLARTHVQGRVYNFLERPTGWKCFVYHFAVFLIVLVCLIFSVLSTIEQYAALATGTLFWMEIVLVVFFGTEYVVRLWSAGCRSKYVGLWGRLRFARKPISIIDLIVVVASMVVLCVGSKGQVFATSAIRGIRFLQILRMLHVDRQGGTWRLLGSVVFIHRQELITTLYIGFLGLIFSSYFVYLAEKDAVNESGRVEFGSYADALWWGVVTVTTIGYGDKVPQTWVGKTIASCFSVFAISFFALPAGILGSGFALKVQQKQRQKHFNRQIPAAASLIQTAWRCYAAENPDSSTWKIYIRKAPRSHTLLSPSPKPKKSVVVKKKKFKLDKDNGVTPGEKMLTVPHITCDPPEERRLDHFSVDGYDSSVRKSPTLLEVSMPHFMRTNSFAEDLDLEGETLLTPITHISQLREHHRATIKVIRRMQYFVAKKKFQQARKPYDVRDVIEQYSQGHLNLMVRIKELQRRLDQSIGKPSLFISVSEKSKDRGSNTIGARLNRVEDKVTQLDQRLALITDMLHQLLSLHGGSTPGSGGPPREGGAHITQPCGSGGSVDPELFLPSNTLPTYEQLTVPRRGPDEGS
KCNK9 inh: blocks the human KCNK9 two-pore domain potassium channel | Q9NPC2 | HEK293 KCNK9, FluxOR thallium flux fluorescence; stronger effect = lower value | B-score at 10 µM | 310,000 tested, 1.2% active;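 active = ratio B-score over 3 SD below the library mean, with starting fluorescence within 5 SD of its mean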;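 also: negative B-score means less thallium flux so channel inhibition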
Kir21 block: Kir2.1 (mouse) channel inhibition. P35561. HEK293-Kir2.1, FluxOR thallium flux fluorescence; stronger effect = lower value. B-score at 10 µM. 310,000 tested, 0.85% active;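 active = fluorescence ratio B-score at or below minus 3 SD of library scores, with starting-brightness B-score within 2 SD, cut at about -4.2 in these data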;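 also: channel flux triggered by added potassium and thallium sulfate stimulus; B-score of peak minus minimum fluorescence over baseline after thallium stimulus; more negative B-score means stronger Kir2.1 block with less thallium influx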
KCNQ1 pot: human KCNQ1 channel potentiation or activation. CHO-K1 KCNQ1, thallium flux FluxOR fluorescence; stronger effect = higher value. P51787. 310,000 tested, 0.35% active. B-score at 10 µM. AID 2648;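 active = fluorescence ratio B-score, a plate-corrected score, at least three library SD, with initial intensity B-score within 5 SD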
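Medium – assay buffer, equal DMSO in all wells · Material – CHO-K1 cell line with stable KCNQ1 potassium channel expression · Signal – kinetic FluxOR thallium fluorescence, 10-s 1-Hz baseline, 110-s post-stimulus read · Compound – single concentration per compound, DMSO matched to controls · Schedule – 37 °C overnight plating, 90-min dark dye load, 20-min compound pretreatment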
KCNK9 block conf: human KCNK9 inhibitor confirmation; shares compounds with KCNK9 inh; HEK293 KCNK9 cells, FluxOR thallium flux fluorescence; inhibition, % at 10 µM; 4,900 tested, 43% active;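 active = thallium signal inhibited by more than 5 SD of the compound-free buffer control wells, on both duplicate plates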;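 also: 0% = assay buffer control wells without compound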
Kir2-1 spec: selectivity of KCNK9 modulators against mouse Kir2.1. shares compounds with KCNK9 inh. Kir2.1 cells, FluxOR thallium flux fluorescence. inhibition, % at 10 µM. 4,900 tested, 4% active;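 active = thallium signal drop more than 5 SD beyond the mean of the no-compound control wells, seen in both duplicate plates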;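 also: signal is fluorescence rise after thallium addition divided by baseline fluorescence; plate controls were assay buffer only for no effect and full block by chlorpromazine control for full effect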
HEK293 Tl ctr: second check of KCNK9 modulator effects in non-induced HEK293 cells; 4,900 tested, 40% active; FluxOR thallium flux; shares compounds with KCNK9 inh; inhibition, % at 10 µM;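 active = thallium signal drop beyond 5 SD of the untreated control mean, on both duplicate plates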;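 also: plate controls were buffer only IC0 wells for no effect and SID17386958 at its maximal inhibitory level for full effect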
KCNK3 inh conf: human KCNK3 channel inhibition, confirmation assay; shares compounds with KCNK3 block; CHO-KCNK3 thallium flux, FluxOR fluorescence; 0% buffer, 100% carvedilol maximal block; ratio percent of control, % at 10 µM; 2,400 tested, 99% active; AID 651638;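 active = ratio percent of control, averaged over triplicates, above buffer control mean plus 5 SD, cut at about 64% in these data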;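 also: ratio is the fluorescence rise from min to max over baseline after thallium stimulus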
KCNK3 noninduced: counter-screen for KCNK3 inhibitors: effect in non-induced cells. 2,400 tested, 40% active. non-induced KCNK3 parental cells, FluxOR thallium flux; stronger effect = lower value. AID 651747. shares compounds with KCNK3 block. thallium flux ratio (lower = more inhibition) at 10 µM;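 active = thallium flux ratio, averaged over three wells, more than 5 SD below the buffer control mean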;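 also: host cells are CHO cells without KCNK3 induction; ratio is peak minus trough fluorescence over baseline then normalized to buffer controls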
The depositor's hits bear a star; i = inactive; . = not tested or not shown; ! = not active in a repeat. An excerpt weighted towards active compounds, which were near 3.7% of everything screened.

SMILES	hERG protect	KCNK3 block	KCNQ1 inh	KCNK9 inh	Kir21 block	KCNQ1 pot	KCNK9 block conf	Kir2-1 spec	HEK293 Tl ctr	KCNK3 inh conf	KCNK3 noninduced
S=c1[nH]nc(-c2cc(-c3ccccc3)n[nH]2)n1/N=C/c1cccc(Cl)c1	-16	i	i	i	-0.59	i	.	.	.	.	.
O=C(O)c1ccc(CSc2nc(-c3ccccc3)cc(C(F)(F)F)n2)cc1	-6	i	i	i	0.15	i	i	i	i	.	.
COc1cc(C)ccc1OCCOc1cc(C)ccc1Cl	-10	-8.7*	i	i	2.5	i	.	.	.	88*	i
O=C(CCCSc1nnnn1-c1cccc2ccccc12)c1ccc(F)cc1	-15	-9.6*	i	-8.2*	0.16	i	i	34%*	i	102*	i
CCc1cc2c(=O)n(Cc3ccco3)c(SCC(=O)N(C)C3CCS(=O)(=O)C3)nc2s1 (stereo not given)	-17	-9.9*	i	i	0.27	i	.	.	.	100*	i
Cc1cc(C)c2nc(N3C(=O)C(O)=C(C(=O)c4ccco4)C3c3cccc(O)c3)sc2c1 (stereo not given)	.	i	.	.	.	.	.	.	.	.	.
CCCc1nnc(NC(=O)CCC(=O)N2CCC(Cc3ccccc3)CC2)s1	-10	i	i	i	0.18	i	.	.	.	.	.
CCCCCCN=C1CC(C)(C)CC(=O)/C1=C(/O)CCC	-12	-10*	i	-18*	0.09	i	66%*	i	40%*	94*	i
O=C(CCC(=O)Nc1ccccc1)N/N=C/c1cccnc1	-3	i	i	i	-0.71	i	.	.	.	.	.
O=C(CCC(=O)N1CCCC1)Nc1nnc(C2CCCCC2)s1	-4	i	i	i	0.58	i	.	.	.	.	.
CCCOC(=O)c1ccc(NC(=O)CN(C)Cc2cccs2)cc1	-11	-10*	i	-12*	-1.6	i	50%*	i	i	94*	i
C/C(=N\Nc1cc(C)nc(-c2ccccc2)n1)c1cccc([N+](=O)[O-])c1	-5	-9.7*	i	-11*	-0.05	i	50%*	i	32%*	103*	i
Cc1ccc(N(Cc2cc3cccc(C)c3[nH]c2=O)S(=O)(=O)c2ccccc2)c(C)c1	-13	i	i	i	0.34	i	i	i	i	.	.
O=C(Nc1ccc2c(c1)OCCO2)c1cc2sccc2n1Cc1ccc(F)cc1	-10	-11*	i	-12*	-0.12	i	46%*	i	30%*	120*	0.12*
CCc1nc2ccccc2nc1N1CCN(S(=O)(=O)c2c(C)cc(Cl)cc2C)CC1	-10	i	i	i	1.1	i	i	i	i	.	.
CSc1ccc(C(=O)C2CCCN(C(=O)c3cc(C)n(C)n3)C2)cc1 (stereo not given)	-6	i	i	i	-0.22	i	i	i	i	.	.
O=C(N/N=C/c1c(O)ccc2ccccc12)c1cccc(C(F)(F)F)c1	-9	-11*	i	-9.3*	-2.4	i	61%*	46%*	61%*	159*	0.091*
CC(C)CC(c1nnnn1Cc1cccs1)N1CCN(c2nc3ccccc3s2)CC1 (stereo not given)	-12	-10*	i	-12*	-1.1	i	38%*	i	i	129*	0.12*
CC(C)S(=O)(=O)c1csc(NC(=O)Nc2cc(Cl)ccc2Cl)c1Cl	-8	-11*	i	-8.2*	-0.15	i	54%*	i	38%*	139*	0.14*
CN(CCCC1CCCC1)C(=O)c1cc(COc2ccc(F)c(F)c2)on1	-8	-9.2*	i	-8.8*	1.4	i	i	i	38%*	122*	i
Cc1ccc(/C(C#N)=C\c2ccc(N3CCOCC3)o2)cc1	-16	-15*	9*	-12*	-0.68	i	57%*	i	84%*	168*	0.044*
CC1CCC(C(C)C)C(OC(=O)Cn2c(-c3ccc(Br)cc3)[n+](C)c3ccccc32)C1 (stereo not given)	-31	-16*	10*	-13*!	-15*	i	66%*	82%*	i	132*	i
CCCN1C(=O)/C(=C/c2ccc(N3CCCC3)c(C)c2)NC1=S	-16	i	i	i	-4	i	.	.	.	.	.
Cc1cccc(OCCNC(=O)c2cccc(Oc3ccc(C(F)(F)F)cc3[N+](=O)[O-])c2)c1	-9	i	i	i	0.3	i	i	i	i	.	.
C=CCOC(=O)C1=C(C)NC(SCC)=C(C#N)C1c1ccc(Cl)cc1 (stereo not given)	-3	-8.8*	9*	-8.4*	0.02	i	i	i	40%*	116*	i
SMILES	hERG protect	KCNK3 block	KCNQ1 inh	KCNK9 inh	Kir21 block	KCNQ1 pot	KCNK9 block conf	Kir2-1 spec	HEK293 Tl ctr	KCNK3 inh conf	KCNK3 noninduced
CCn1cc(Cl)c(C(=O)Nc2cccc(C(F)(F)F)c2)n1	-13	i	i	-8.5*	-0.32	i	42%*	i	34%*	108*	i
Cc1ccc(CO/N=C\Cc2snc(Sc3ncc(C(F)(F)F)cc3Cl)c2C#N)cc1	-12	i	i	i	-0.01	i	i	i	i	.	.
COC(/C(=N/O)c1ccc(Cl)cc1)c1ccccc1 (stereo not given)	-20	-9.7*	11*	-10*	-2.9	i	38%*	i	48%*	114*	0.16*
CCOc1ccc(S(=O)(=O)N2CCN(Cc3ccc4c(c3)OCO4)CC2)cc1Cl	-5	i	i	i	-0.09	i	i	i	i	.	.
O=C(c1sc2ccccc2c1Cl)N1CCN(c2ccccc2F)CC1	-7	i	i	i	-0.62	i	i	i	i	.	.
Cc1cccc(/C(N)=N/OC(=O)CCCN2C(=O)c3ccccc3C2=O)c1	-3	i	i	i	-1.2	i	i	i	i	.	.
COc1ccccc1CN1CCN(Cc2nc(Cc3ccccc3)no2)CC1	-10	i	i	i	0.02	i	i	i	i	.	.
Cc1cc(C)n(C(C)CNS(=O)(=O)c2ccc(C)c(C)c2)n1 (stereo not given)	-3	i	i	i	-1.3	i	.	.	.	.	.
CCc1ccc(-c2nc(CSCC(=O)N3CCN(c4ccccn4)CC3)c(C)o2)cc1	-33	i	i	i	-1.4	i	.	.	.	.	.
